Measured values taken from ChEMBL document CHEMBL1765026, “Small molecule agonists of the orphan nuclear receptors steroidogenic factor-1 (SF-1, NR5A1) and liver receptor homologue-1 (LRH-1, NR5A2)” (J Med Chem, 2011).
Values belong to the compound of their own block, whether it stands above or below them. Calls of active or inactive are those of the source. The rule behind the calls is not given here.

How the values were obtained:
[1] = target: Steroidogenic factor 1 (Mus musculus) (UniProt P33242); experiment: Displacement of dipalmitoyl phosphatidylinositol 4,5-bisphosphate from mouse SF-1 ligand binding domain at 1 uM after 16 hrs with Coomassie blue staining by PAGE method
[2] = Solubility of the compound; format: physicochemical
[3] = target: Nuclear receptor subfamily 5 group A member 2 (Homo sapiens) (UniProt O00482); experiment: Agonist activity at human LRH-1 ligand binding domain at 100 uM with Coomassie blue staining by PAGE method
[4] = target: Steroidogenic factor 1 (Mus musculus) (UniProt P33242); experiment: Agonist activity at mouse SF-1 expressed in HEK293 cells assessed as increase in SHP mRNA levels at 10 uM after 24 hrs by RT-qPCR method; format: functional, cell-based
Procedure, shortened: (§1)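 HEK293 cells stably carrying Tet-inducible, 3XFlag-tagged mouse SF-1 were induced with 100 ng/mL Tet, and compound in DMSO was added 16 h later. Cells were treated at 10 µM for 24 h. Transcript levels were measured by RT-qPCR and expressed relative to DMSO vehicle.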

[5] = target: Steroidogenic factor 1 (Mus musculus) (UniProt P33242); experiment: Agonist activity at mouse SF-1 expressed in HEK293 cells assessed as increase in StAR mRNA levels at 10 uM after 24 hrs by RT-qPCR method; format: functional, cell-based; procedure, shortened: as §1
[6] = target: Steroidogenic factor 1 (Mus musculus) (UniProt P33242); experiment: Agonist activity at mouse SF-1 expressed in HEK293 cells assessed as increase in GOS2 mRNA levels at 10 uM after 24 hrs by RT-qPCR method; format: functional, cell-based; procedure, shortened: as §1
[7] = target: Steroidogenic factor 1 (Mus musculus) (UniProt P33242); experiment: Agonist activity at mouse SF-1 expressed in HEK293 cells assessed as increase in MeOx1 mRNA levels at 10 uM after 24 hrs by RT-qPCR method; format: functional, cell-based; procedure, shortened: as §1
Steroidogenic factor 1 [8] = target: T1, Steroidogenic factor 1 (Homo sapiens, UniProt Q13285); experiment: Agonist activity at human SF-1 assessed as DAX1 1-23 peptide recruitment by TR-FRET assay relative to control
Steroidogenic factor 1 [9] = target: T1, Steroidogenic factor 1; experiment: Agonist activity at human SF-1 assessed as DAX1 1-23 peptide recruitment by TR-FRET assay; format: functional
Procedure, shortened: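 Biotinylated, bacterially expressed human SF-1 LBD was bound to APC-streptavidin. Biotinylated DAX-1 peptide (aa 1–23) was bound to europium-streptavidin. Receptor and peptide were incubated with test compound, typically at 11 concentrations from 1 nm to 10 µM. Recruitment was read by TR-FRET as the 671/618 nm fluorescence ratio, and pEC50 was calculated from the dose–response curve.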

Steroidogenic factor 1 [10] = target: T1, Steroidogenic factor 1; experiment: Agonist activity at human SF-1 assessed as DAX1 1-23 peptide recruitment by TR-FRET assay relative to control
[11] = target: Nuclear receptor subfamily 5 group A member 2 (Homo sapiens) (UniProt O00482)
NCI-H295RR = experiment: Inhibition of doxycycline induced proliferation in human NCI-H295RR cells; format: functional, cell-based
[12] = target: Steroidogenic factor 1 (Mus musculus) (UniProt P33242); experiment: Displacement of dipalmitoyl phosphatidylinositol 4,5-bisphosphate from mouse SF-1 ligand binding domain at 100 uM after 16 hrs with Coomassie blue staining by PAGE method
Steroidogenic factor 1 [13] = target: T1, Steroidogenic factor 1; experiment: Inverse agonist activity at SF-1; format: functional
[14] = target: Steroidogenic factor 1 (Mus musculus) (UniProt P33242); experiment: Agonist activity at mouse SF-1 expressed in HEK293 cells assessed as increase in SHP mRNA levels after 24 hrs by RT-qPCR method; format: functional, cell-based
Procedure, shortened: (§2)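 Stable HEK293 lines expressing Tet-inducible mouse SF-1 or empty vector were induced with 100 ng/mL Tet, with compound in DMSO added 16 h afterward. Cells were exposed to a dose series for 24 h. SHP mRNA was quantified by RT-qPCR relative to DMSO, with significance by p-value.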

[15] = target: Steroidogenic factor 1 (Mus musculus) (UniProt P33242); experiment: Agonist activity at mouse SF-1 expressed in HEK293 cells assessed as increase in SHP mRNA levels at 5 uM after 24 hrs by RT-qPCR method; format: functional, cell-based; procedure, shortened: as §2

Sequence of Nuclear receptor subfamily 5 group A member 2 (Homo sapiens) (O00482 whole entry, the tested form may be a part): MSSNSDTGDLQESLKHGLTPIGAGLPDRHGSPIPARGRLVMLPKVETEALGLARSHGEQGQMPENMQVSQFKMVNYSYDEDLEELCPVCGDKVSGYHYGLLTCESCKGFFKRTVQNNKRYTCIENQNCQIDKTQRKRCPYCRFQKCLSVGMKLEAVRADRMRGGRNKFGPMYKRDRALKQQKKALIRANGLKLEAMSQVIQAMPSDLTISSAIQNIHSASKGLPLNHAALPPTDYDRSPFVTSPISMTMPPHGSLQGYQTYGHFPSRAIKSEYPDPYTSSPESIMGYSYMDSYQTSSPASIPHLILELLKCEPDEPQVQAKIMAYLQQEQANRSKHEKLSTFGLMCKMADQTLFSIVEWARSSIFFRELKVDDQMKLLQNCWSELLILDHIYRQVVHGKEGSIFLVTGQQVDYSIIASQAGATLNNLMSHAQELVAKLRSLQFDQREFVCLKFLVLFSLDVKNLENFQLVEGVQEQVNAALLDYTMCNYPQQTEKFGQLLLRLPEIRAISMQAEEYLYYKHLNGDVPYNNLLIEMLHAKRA
Sequence of Steroidogenic factor 1 (Mus musculus) (P33242 whole entry, the tested form may be a part): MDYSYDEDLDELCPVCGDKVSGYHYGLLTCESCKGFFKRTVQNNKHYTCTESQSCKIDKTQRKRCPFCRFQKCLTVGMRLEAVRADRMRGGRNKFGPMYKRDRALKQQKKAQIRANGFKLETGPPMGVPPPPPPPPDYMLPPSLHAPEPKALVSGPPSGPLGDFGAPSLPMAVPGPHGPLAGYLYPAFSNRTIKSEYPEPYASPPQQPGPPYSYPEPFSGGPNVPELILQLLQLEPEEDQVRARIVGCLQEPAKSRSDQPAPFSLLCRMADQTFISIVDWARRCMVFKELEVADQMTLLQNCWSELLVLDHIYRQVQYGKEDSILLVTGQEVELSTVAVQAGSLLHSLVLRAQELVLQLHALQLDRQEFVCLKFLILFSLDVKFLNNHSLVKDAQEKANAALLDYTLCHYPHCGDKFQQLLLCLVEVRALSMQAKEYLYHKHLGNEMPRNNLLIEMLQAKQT
T1 sequence (Q13285 whole entry): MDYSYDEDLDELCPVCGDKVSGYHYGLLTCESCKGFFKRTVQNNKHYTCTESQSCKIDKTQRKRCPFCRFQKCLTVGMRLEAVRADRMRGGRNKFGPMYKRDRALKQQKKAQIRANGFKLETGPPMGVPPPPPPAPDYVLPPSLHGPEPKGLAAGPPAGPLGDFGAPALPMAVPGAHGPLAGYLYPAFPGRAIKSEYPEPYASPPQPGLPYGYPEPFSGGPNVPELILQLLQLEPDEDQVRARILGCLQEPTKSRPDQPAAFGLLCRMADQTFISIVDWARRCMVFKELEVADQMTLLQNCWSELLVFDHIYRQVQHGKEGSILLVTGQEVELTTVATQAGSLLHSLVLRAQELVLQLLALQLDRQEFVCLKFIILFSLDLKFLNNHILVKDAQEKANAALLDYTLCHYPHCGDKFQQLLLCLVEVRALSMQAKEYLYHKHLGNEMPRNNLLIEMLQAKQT

Activity [1]: Active | solubility [2]: soluble | Activity [3]: Active | Activity [4]: Active | Activity [5]: Active | Activity [6]: Active | Activity [7]: Active
SMILES: C=C(c1ccccc1)[C@@]12CN(C)C[C@@H]1CC(CCCCCC)=C2c1ccccc1 (racemic)

solubility [2]: soluble | pEC50 (Steroidogenic factor 1 [8]): inactive
SMILES: C=C(c1ccccc1)[C@@]12CN(Cc3ccccc3)C[C@@H]1CC(CCCCCC)=C2c1ccccc1 (racemic)

Ratio (Steroidogenic factor 1 [9]): 0.56 | EC50 (Steroidogenic factor 1 [10]): 200 nM
SMILES: CCCCCCC1=C(c2ccccc2)[C@]2(OCC(C)CC)CCC[C@@H]2C1 (mixture of isomers)

pEC50 [11]: inactive
SMILES: C=C(c1ccccc1)[C@@]12CCC[C@@H]1CC(CCCCCC)=C2CCCC (racemic)

pEC50 (Steroidogenic factor 1 [8]): inactive
SMILES: CCCCCCC1=C(c2ccccc2)[C@]2(OCc3ccccc3)CCC[C@@H]2C1 (racemic)

SMILES: CCOC(=O)C(C)Oc1cccc2c(=O)n(CC(=O)Nc3ccc(OC)cc3)ccc12 (stereo not given)
Activity (NCI-H295RR): Active

pEC50 [11]: inactive | pEC50 (Steroidogenic factor 1 [8]): inactive
SMILES: CCCCCCO[C@@]12CCC[C@@H]1CC(CCCCCC)=C2c1ccccc1 (racemic)

Activity [12]: inactive | Activity [4]: inactive | pEC50 (Steroidogenic factor 1 [8]): inactive
SMILES: C=C(c1ccccc1)[C@@]12CCC[C@@H]1CC(CCCCCC)=C2CCCO (racemic)

pEC50 [11]: inactive | pEC50 (Steroidogenic factor 1 [8]): inactive
SMILES: C=C(c1ccccc1)[C@@]12CCC[C@@H]1CC(CCCCCC)=C2c1ccc(CC)cc1 (racemic)

pEC50 [11]: inactive | pEC50 (Steroidogenic factor 1 [8]): inactive
SMILES: C=C(c1ccccc1)[C@@]12CCC[C@@H]1CC(CCCCCC)=C2CCCCCC (racemic)

pEC50 [11]: inactive
SMILES: C=C(c1ccccc1)[C@@]12CCC[C@@H]1CC(CCCCCC)=C2CCC (racemic)

SMILES: C=C(c1ccccc1)[C@@]12CCC[C@@H]1CC([Si](C)(C)c1ccccc1)=C2c1ccccc1 (racemic)
Ratio (Steroidogenic factor 1 [9]): 0.33 | EC50 (Steroidogenic factor 1 [10]): 63.1 nM

Ratio (Steroidogenic factor 1 [9]): 0.76 | EC50 (Steroidogenic factor 1 [10]): 200 nM | Activity [12]: inactive | Activity [4]: inactive
SMILES: C=C(CCCC)[C@@]12CCC[C@@H]1CC(CCCCCC)=C2c1ccccc1 (racemic)

pEC50 [11]: inactive | pEC50 (Steroidogenic factor 1 [8]): inactive
SMILES: C=C(c1ccccc1)[C@@]12CCC[C@@H]1CC=C2c1ccccc1 (racemic)

pEC50 [11]: inactive | pEC50 (Steroidogenic factor 1 [8]): inactive
SMILES: C=C(CCCCCCCC)[C@@]12CCC[C@@H]1CC(CCCCCC)=C2c1ccccc1 (racemic)

IC50 (Steroidogenic factor 1 [13]): 7300 nM
SMILES: CCCCCCCOc1ccc(O)cc1

pEC50 (Steroidogenic factor 1 [8]): inactive
SMILES: C=C(c1ccc(CCCC)cc1)[C@@]12CCC[C@@H]1CC(CCCCCC)=C2c1ccccc1 (racemic)

Activity [1]: Active | solubility [2]: soluble | Activity [14]: Dose-dependent effect | Activity [15]: Active | Activity [4]: Active | Activity [5]: Active | Activity [6]: Active | Activity [7]: Active
SMILES: C=C(c1ccccc1)[C@@]12CC[C@@H](O)[C@@H]1CC(CCCCCC)=C2c1ccccc1 (racemic)

Ratio (Steroidogenic factor 1 [9]): 0.67 | EC50 (Steroidogenic factor 1 [10]): 200 nM
SMILES: CCCCCCC1=C(c2ccccc2)[C@]2(OCCC)CCC[C@@H]2C1 (racemic)

pEC50 [11]: inactive
SMILES: CCCCCCC1=C(c2ccccc2)[C@]2(OCCCCC)CCC[C@@H]2C1 (racemic)

pEC50 [11]: inactive | pEC50 (Steroidogenic factor 1 [8]): inactive
SMILES: C=C(c1ccc(C(C)(C)C)cc1)[C@@]12CCC[C@@H]1CC(CCCCCC)=C2c1ccccc1 (racemic)

pEC50 [11]: inactive | pEC50 (Steroidogenic factor 1 [8]): inactive
SMILES: C=C(CCCCCC)[C@@]12CCC[C@@H]1CC(CCCCCC)=C2c1ccccc1 (racemic)

pEC50 [11]: inactive | pEC50 (Steroidogenic factor 1 [8]): inactive
SMILES: C=C(c1ccc(CC)cc1)[C@@]12CCC[C@@H]1CC(CCCCCC)=C2c1ccccc1 (racemic)

Ratio (Steroidogenic factor 1 [9]): 0.34 | EC50 (Steroidogenic factor 1 [10]): 200 nM
SMILES: C=C(c1ccccc1)[C@@]12C[C@H](OC(C)=O)C[C@@H]1CC(CCCCCC)=C2c1ccccc1 (racemic)

pEC50 [11]: inactive | pEC50 (Steroidogenic factor 1 [8]): inactive
SMILES: CCCCCCC1=C(c2ccccc2)[C@]2(OC)CCC[C@@H]2C1 (racemic)

pEC50 [11]: inactive | pEC50 (Steroidogenic factor 1 [8]): inactive
SMILES: C=C(c1ccc(-c2ccccc2)cc1)[C@@]12CCC[C@@H]1CC(CCCCCC)=C2c1ccccc1 (racemic)

pEC50 [11]: inactive | pEC50 (Steroidogenic factor 1 [8]): inactive
SMILES: C=C(c1ccc(OC)cc1)[C@@]12CCC[C@@H]1CC(CCCCCC)=C2c1ccccc1 (racemic)

pEC50 [11]: inactive | pEC50 (Steroidogenic factor 1 [8]): inactive
SMILES: C=C(c1ccccc1)[C@@]12C[C@@H](OC(C)=O)C[C@@H]1CC(CCCCCC)=C2c1ccccc1 (racemic)

Ratio (Steroidogenic factor 1 [9]): 0.59 | EC50 (Steroidogenic factor 1 [10]): 200 nM
SMILES: C=C(c1ccccc1)[C@@]12CCC[C@@H]1CC(CCCCCC)=C2C1CCCCC1 (racemic)
